Reference: paper PMC10449033 (European journal of inorganic chemistry, 2023)
Where two headings read alike, the source gives them in different places.

Assays:
[1] = target: T1, mitochondrial calcium uniporter (MCU) (Homo sapiens, UniProt Q8NE86); assay: mCa2+ uptake inhibition in digitonin-permeabilized HeLa cells; type: cell-based; conditions: for mCa2+ uptake inhibition compared to untreated cells: 25 μM complex, digitonin-permeabilized HeLa cells
T1 sequence (Q8NE86 51-351): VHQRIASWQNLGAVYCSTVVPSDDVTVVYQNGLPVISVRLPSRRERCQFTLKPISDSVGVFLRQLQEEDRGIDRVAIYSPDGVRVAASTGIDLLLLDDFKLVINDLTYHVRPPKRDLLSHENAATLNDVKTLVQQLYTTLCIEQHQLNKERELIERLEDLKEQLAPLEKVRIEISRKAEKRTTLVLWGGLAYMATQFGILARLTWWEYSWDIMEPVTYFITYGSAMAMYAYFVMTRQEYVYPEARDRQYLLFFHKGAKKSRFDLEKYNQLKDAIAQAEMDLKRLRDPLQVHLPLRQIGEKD
T1 sequence (Q9H4I9 48-107 partner limits assumed): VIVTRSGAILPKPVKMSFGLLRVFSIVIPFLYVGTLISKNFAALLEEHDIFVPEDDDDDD
How it was run: (§1)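 Trypsinised cells permeabilised on ice for 15 min in KCl buffer (HEPES, pH 7.2) with 80 μM digitonin and 1 μM thapsigargin. Resuspended with 1 μM Calcium Green-5N and 2 mM succinate (HeLa 5 × 10^6, HEK293T 1 × 10^7 cells mL−1). Complex equilibrated ~200 s at room temperature, then CaCl2 added (HeLa 10, HEK293T 20 μM). Read ex 488/em 528 every 5 s. Rate from exponential time constant vs untreated; Hill IC50; three biological replicates ± SD.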

[2] = target: T1, mitochondrial calcium uniporter (MCU); assay: mCa2+ uptake inhibition in digitonin-permeabilized HEK293T cells; type: cell-based
How it was run: as §1

[3] = Cytotoxicity, MTT assay, HeLa cells; type: cell-based; conditions: human
How it was run: (§2)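 Cells seeded at ~4000 per well and left overnight, then exposed to a range of complex concentrations in medium for 72 h. MTT was added at 1 mg mL−1 in FBS-free DMEM for 3 h, and formazan was dissolved in 8:1 DMSO/glycine buffer (pH 10) for absorbance. Viability was normalised to untreated cells (100%), with Hill fit for IC50. Three independent trials ± SD.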

[4] = Cytotoxicity, MTT assay, HEK293T cells; type: cell-based; conditions: human
How it was run: as §2

HeLa cells = assay: Mitochondrial membrane potential via JC-1 assay, HeLa cells; type: cell-based; conditions: 50 μM, 24 h
How it was run: (§3)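 About 1 × 10^5 cells on glass-bottomed dishes, left overnight, then exposed to complex (50 μM) for 24 h at 37 °C. Loaded with 10 μM JC-1 for 30 min in the dark at 37 °C, washed, and imaged in PBS with green (monomer) and red (J-aggregate) filter sets. The positive control was 50 μM CCCP in PBS. Red/green CTCF came from ≥8 cells, normalised to untreated (=1). Three trials ± SD.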

[5] = target: T1, mitochondrial calcium uniporter (MCU); assay: Mitochondrial Ca2+ uptake in intact HeLa cells using Rhod 2-AM; type: cell-based; conditions: 50 μM, 2 h, 37 °C, histamine 100 μM
How it was run: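 About 1 × 10^5 HeLa cells left overnight, then exposed to complex (50 μM) in DMEM/10% FBS for 2 h at 37 °C. Loaded with 2 μM Rhod 2-AM in extracellular medium (1 mM CaCl2, 10 mM glucose, BSA, Pluronic F127) for 30 min in the dark at room temperature. Then 30 min dye-free, 15 min at 37 °C. Confocal imaging, ex 561/em 568–712 nm: ~30 s baseline, then histamine (100 μM), frames every 3 s. Per-cell CTCF expressed as F/F0.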

HEK293T cells = assay: Mitochondrial membrane potential via JC-1 assay, HEK293T cells; type: cell-based; conditions: 50 μM, 24 h
How it was run: as §3

[6] = target: T1, mitochondrial calcium uniporter (MCU); conditions: ref [35],[37],[39],[36]; cited from earlier work
[7] = target: T1, mitochondrial calcium uniporter (MCU); conditions: read-out: mCa2+ uptake inhibition IC50 HeLa, permeabilized HeLa cells, cited from earlier work
[8] = target: T1, mitochondrial calcium uniporter (MCU); conditions: read-out: mCa2+ uptake inhibition IC50 HEK293T; permeabilized HEK293T cells; ref [36]; cited from earlier work

Compound: O=[N+]([O-])C12CNCCNCC([N+](=O)[O-])(CNCCNC1)CNCCNC2.[Co+3] [Compound 1, [Co(diNOsar)]^3+]
- IC50 [1]: 6050 ± 480 nM
- IC50 [2]: 7980 ± 370 nM

Compound: NC12CNCCNCC(N)(CNCCNC1)CNCCNC2.[Co+3] [Compound 2, [Co(diAMsar)]^3+]
- IC50 [1]: > 25000 nM
- IC50 [2]: > 25000 nM
- viability at 72 h, 1000 µM [3]: 40%
- viability at 72 h, 1000 µM [4]: 40%

Compound: CC(CNCCN)(CNCCN)CNCCN.[Co+3] [Compound 3, [Co(sen)]^3+]
- IC50 [1]: 160 ± 20 nM
- mCa2+ uptake inhibition compared to untreated cells [1]: completely abolish mCa^2+ uptake
- IC50 [2]: 180 ± 20 nM
- depolarization of the mitochondrial membrane potential (JC-1) (HeLa cells): did not lead to depolarization
- inhibition of histamine-induced mCa2+ uptake in intact cells [5]: statistically significant decrease in mCa^2+ uptake
- depolarization of the mitochondrial membrane potential (JC-1) (HEK293T cells): did not lead to depolarization

Compound: CC12CNCCNCC([N+](=O)[O-])(CNCCNC1)CNCCNC2.[Co+3] [Compound 4, [Co(MeNOsar)]^3+]
- IC50 [1]: 2910 ± 260 nM
- mCa2+ uptake inhibition compared to untreated cells [1]: comparable to that of 1
- IC50 [2]: 2730 ± 200 nM

Compound: CCOC(=O)C12CNCCNCC(C)(CNCCNC1)CNCCNC2=O.[Co+3] [Compound 5, [Co(CO2Et,Mesar)]^2+]
- IC50 [1]: > 25000 nM
- IC50 [2]: > 25000 nM

Compound: CC12CNCCNCC(C(=O)O)(CNCCNC1)C(=O)NCCNC2.[Co+3] [Compound 6, [Co(CO2H,Mesar)]^2+]
- IC50 [1]: > 25000 nM
- IC50 [2]: > 25000 nM

Compound: N.N.N.N.N.N.N.N.[Cl][Ru+3].[N-]=[Ru][Cl] [Ru265]
- inhibition of MCU-mediated mCa2+ uptake in intact HeLa cells [6]: able to inhibit
- inhibition of histamine-induced mCa2+ uptake in intact cells [5]: significantly diminish mCa^2+ uptake

Compound: N.N.N.N.N.N.N.N.[Cl][Ru+3].[NH]=[Ru][Cl] [Ru265]
- IC50 ([7]; ref [36]): 3.9 ± 1 nM
- IC50 [8]: 8.6 ± 2.2 nM

Compound: NCCN.NCCN.NCCN.[Co+3] [[Co(en)3]^3+]
- inhibition of histamine-induced mCa2+ uptake in intact cells [5]: cannot
- IC50 ([7]; ref [36]): 115 ± 13 nM
- IC50 [8]: 76 ± 10 nM

Compound: Os245
- inhibition of MCU-mediated mCa2+ uptake in intact HeLa cells [6]: able to inhibit
- IC50 ([7]; ref [39]): 103 ± 30 nM

Compound: Os245′
- IC50 ([7]; ref [39]): 2.3 ± 0.8 nM
